Most compounds without a hit are left out; they make up all but 2.3% or so of the library.
TRPC6 act: activators of mouse TRPC6 channel | HEK293-TRPC6 membrane potential dye fluorescence; active compounds read high | 0.13% of 310,000 active | B-score at 10 µM;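 active = B-score of the integrated fluorescence ratio above library mean plus 3 SD, and starting fluorescence ratio within library mean plus 5 SD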;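 also: higher score means more depolarization so channel activation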
TRPC6 inh: blocks the mouse TRPC6 cation channel; Q61143; 1.1% of 310,000 active; HEK293-TRPC6, membrane potential dye, ACh-evoked depolarization; active compounds read low; AID 2553; B-score at 10 µM;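 active = B-score under library mean minus 3 SD, initial fluorescence not abnormally high, positive integrated signal ratio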;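 also: B-score derived from integrated fluorescence ratio over the kinetic read; more negative B-score means stronger inhibition of depolarization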
TRPC4 block: blocks the mouse TRPC4 cation channel; Q9QUQ5; HEK293 TRPC4beta/mu-opioid, DAMGO-evoked Fluo4 calcium flux; active compounds read low; B-score at 10 µM; 0.39% of 300,000 active; AID 2247;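 active = B-score over 3 SD under the library average, no early fluorescence shift, positive overall ratio signal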
Target sequence (Q9QUQ5 whole entry, looked up): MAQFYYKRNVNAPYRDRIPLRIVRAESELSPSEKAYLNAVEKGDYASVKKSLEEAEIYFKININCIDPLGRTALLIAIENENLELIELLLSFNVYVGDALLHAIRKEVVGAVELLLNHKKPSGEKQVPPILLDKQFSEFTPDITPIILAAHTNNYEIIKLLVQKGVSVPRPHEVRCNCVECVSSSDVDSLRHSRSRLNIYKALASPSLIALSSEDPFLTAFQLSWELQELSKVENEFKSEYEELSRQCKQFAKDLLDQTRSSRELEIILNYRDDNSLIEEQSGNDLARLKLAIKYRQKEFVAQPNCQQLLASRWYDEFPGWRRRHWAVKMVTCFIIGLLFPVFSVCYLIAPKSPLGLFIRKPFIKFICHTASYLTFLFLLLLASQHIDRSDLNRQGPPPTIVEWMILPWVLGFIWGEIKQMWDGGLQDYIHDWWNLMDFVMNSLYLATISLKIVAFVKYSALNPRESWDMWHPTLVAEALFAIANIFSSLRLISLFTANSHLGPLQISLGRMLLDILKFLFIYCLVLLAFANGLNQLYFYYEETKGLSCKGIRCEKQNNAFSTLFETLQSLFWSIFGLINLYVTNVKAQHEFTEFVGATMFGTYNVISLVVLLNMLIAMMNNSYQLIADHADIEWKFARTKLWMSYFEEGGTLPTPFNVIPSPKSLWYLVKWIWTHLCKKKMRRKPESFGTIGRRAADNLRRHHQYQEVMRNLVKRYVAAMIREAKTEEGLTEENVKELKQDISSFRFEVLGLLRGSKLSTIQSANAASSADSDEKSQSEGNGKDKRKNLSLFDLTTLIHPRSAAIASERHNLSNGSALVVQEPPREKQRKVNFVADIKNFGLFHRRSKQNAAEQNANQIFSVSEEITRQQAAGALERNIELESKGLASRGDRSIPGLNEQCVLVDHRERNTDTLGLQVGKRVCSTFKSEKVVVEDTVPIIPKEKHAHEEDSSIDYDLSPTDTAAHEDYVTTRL
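Assay system: TRPC4beta/mu-opioid receptor HEK293 cell line; compound dosing: single concentration per test compound; detection: Fluo4 Ca2+ flux fluorescence; evaluation: per-well B score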
TRPC4 agonist: opens the mouse TRPC4 cation channel. 0.49% of 310,000 active. HEK293 TRPC4beta/mu-opioid, Fluo4 calcium fluorescence; active compounds read high. Q9QUQ5. B-score at 10 µM;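 active = B-score above 5 SD of library B-scores, and initial fluorescence ratio not above library mean plus 5 SD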;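 also: positive B-score marks a calcium rise read as TRPC4 activation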
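Material: HEK293 stable line with TRPC4beta plus mu-opioid receptor; technique: Fluo4 calcium-sensitive dye fluorescence, kinetic, 1 Hz baseline; timing: Fluo4 dye loading 45 min at room temperature, 110 s recording; controls: assay buffer as low control, maximal DAMGO as high control; read-out: integrated baseline-normalised fluorescence ratio, converted to per-well B score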
TRPC4 PAM: allosteric potentiators of mouse TRPC4 channel | 0.42% of 310,000 active | HEK293 TRPC4beta/mu-opioid, DAMGO EC20, Fluo-4 Ca2+ flux; active compounds read high | B-score at 10 µM;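 active = B-score of calcium response area above 5 SD of library B-scores, with initial fluorescence ratio within 5 SD of library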;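 also: B-score of integrated fluorescence ratio over time as area under calcium response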
TRPC4 sel inh 2: mouse TRPC4 off-target activity of TRPC6 inhibitors, second screen; shares compounds with TRPC6 inh; HEK293 TRPC4/MOR, membrane potential dye fluorescence; channel activated by saturating DAMGO dose; inhibition, % at 10 µM; 42% of 920 active;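 active = compounds whose fluorescence signal differed from control wells by over 3 SD, either direction, in both duplicate plates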
TRPC4 spec: tests whether TRPC6 inhibitors also affect mouse TRPC4; shares compounds with TRPC6 inh; HEK293 TRPC4/mu-opioid, membrane potential fluorescence; activity change, negative = inhibition, % at 10 µM; 61% of 920 active; AID 2777;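 active = rise or fall in signal beyond 3 SD of buffer-only wells in both replicate plates, either sign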;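 also: integrated kinetic ratio of fluorescence range over baseline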
HEK293 MPD ctr 2-1: parental HEK293 nonspecific activity of TRPC6 inhibitors, second screen; shares compounds with TRPC6 inh; signal change vs control, % at 10 µM; parental HEK293 membrane potential dye fluorescence; maximal acetylcholine challenge after compound addition; 31% of 920 active;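 active = membrane potential signal moving either way by over 3 SD of the maximum-effect control, in both duplicate plates, meaning non-specific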
HEK293 MPD ctr-1: checks TRPC6 inhibitor effects in parental HEK293 cells. shares compounds with TRPC6 inh. parental HEK293 membrane potential dye fluorescence. membrane potential signal change, % at 10 µM. 60% of 920 active. AID 2780;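 active = membrane potential signal shifting up or down by more than 3 SD of buffer-only wells, on both duplicate plates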
HEK293 MPD ctr-2: checks TRPC6 modulator effects in parental HEK293 cells. shares compounds with TRPC6 inh. membrane potential dye fluorescence. membrane potential signal change, % at 10 µM. 51% of 2,400 active. AID 488924;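 active = membrane potential signal moves up or down beyond 5 SD from buffer-only wells, on both duplicate plates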
HEK293 MPD ctr 2-2: parental HEK293 nonspecific activity of TRPC6 modulators, second screen. membrane potential dye fluorescence; after compound, maximal acetylcholine stimulation. inhibition, % at 10 µM. 14% of 2,400 active. shares compounds with TRPC6 inh;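 active = membrane potential signal drops by more than 5 SD from the mean control signal, in both duplicate plates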;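 also: plate controls were acetylcholine ECmax control wells for no effect and buffer only wells for full effect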
TRPC4/MOR mod: tests whether TRPC6 modulators also affect mouse TRPC4 | shares compounds with TRPC6 inh | HEK293 TRPC4/mu-opioid, membrane potential fluorescence | percent change from control (negative = decrease, positive = increase), % at 10 µM | 69% of 2,400 active;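 active = membrane potential signal moved up or down beyond 5 SD of buffer control wells, in both duplicate plates, actives on both sides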;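 also: plate controls were assay buffer wells for no effect and DAMGO maximal-effect wells for full effect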
TRPC4 ctr inh 2: second selectivity test of TRPC6 modulators against mouse TRPC4 | AID 488928 | shares compounds with TRPC6 inh | 55% of 2,400 active | inhibition, % at 10 µM | HEK293 TRPC4/mu-opioid, membrane potential dye fluorescence; stimulated with maximal-effect DAMGO;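 active = drop in membrane potential signal beyond 5 SD of the control wells in both duplicate plates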;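 also: TRPC4 counter screen for TRPC6 hits run under conditions tuned for TRPC6 not TRPC4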
TRPC6 block conf: confirmation of mouse TRPC6 inhibitors; 43% of 3,300 active; HEK293-TRPC6, membrane potential dye, ACh-evoked depolarization; shares compounds with TRPC6 inh; AID 488960; inhibition, % at 10 µM;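 active = fluorescence ratio falls more than 5 SD below the full-stimulation control mean, in both duplicate runs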;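 also: integrated fluorescence ratio of peak minus minimum over baseline after agonist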
TRPC6 act confirm: mouse TRPC6 activator confirmation | activation, % at 10 µM | 11% of 2,800 active | shares compounds with TRPC6 inh | AID 488961 | HEK293-TRPC6 membrane potential dye fluorescence, FDSS;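 active = ratio signal rise beyond 5 SD above unstimulated control wells' mean, seen in both duplicate runs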;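 also: plate controls were buffer EC0 wells for no effect and acetylcholine ECmax response for full effect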
The depositor's hits bear a star; i = inactive; · = not tested or not shown.

SMILES	TRPC6 act	TRPC6 inh	TRPC4 block	TRPC4 agonist	TRPC4 PAM	HEK293 MPD ctr-2	HEK293 MPD ctr 2-2	TRPC4/MOR mod	TRPC4 ctr inh 2	TRPC6 block conf	TRPC6 act confirm	others
COc1ccc(C2(C)NC(=O)N(CC(=O)NCc3ccccc3F)C2=O)cc1 (stereo not given)	i	i	i	i	i	·	·	·	·	·	·
O=C(Cn1c(=O)n(-c2cccc(C(F)(F)F)c2)c(=O)c2sccc21)NCC1CCCO1 (stereo not given)	i	i	i	i	i	·	·	·	·	·	·
O=C(COc1ccc(Br)cc1)Nc1cc(S(=O)(=O)N2CCCCC2)ccc1N1CCCCC1	i	i	i	i	i	·	·	·	·	·	·
O=c1[nH]c2ccc(S(=O)(=O)N3CCN(c4ccccc4F)CC3)cc2s1	i	-7.99*	i	i	i	·	·	·	·	i	i	TRPC4 sel inh 2=i;TRPC4 spec=0.3%*;HEK293 MPD ctr 2-1=225.5%*;HEK293 MPD ctr-1=i
CSc1ccc(S(=O)(=O)NCCSc2ccccn2)cc1	i	i	i	i	i	·	·	·	·	·	·
c1ccc2nc3ccccc3nc2c1	i	i	i	i	i	·	·	·	·	·	·
Cc1ccc(S(=O)(=O)N2CCCC2CNC(=O)C(=O)NC2CCCC2)cc1 (stereo not given)	i	i	i	i	i	·	·	·	·	·	·
CCC(Cc1ccccc1)NC(=O)CCNS(=O)(=O)c1cc(Br)cnc1N (stereo not given)	i	i	i	i	i	·	·	·	·	·	·
Cc1ncc(S(=O)(=O)C(C)(C)C)c(N)n1	i	i	i	i	i	·	·	·	·	·	·
CC1CCCN(CCCNC(=O)c2ccc3c(c2)N(Cc2ccc(F)cc2)C(=O)c2ccccc2S3=O)C1 (stereo not given)	i	-5.06*	i	55*	i	i	i	i	77.0%*	57.0%*	i
CC1CCCN(C(=O)Cc2cccc3ccccc23)C1 (stereo not given)	i	i	i	i	i	·	·	·	·	·	·
Clc1ccc(C2NCCc3sccc32)cc1 (stereo not given)	i	-5.92*	i	i	i	i	i	15.0%*	71.0%*	i	i
CCOC(=O)c1ccc2[nH]cc(C(C)=O)c(=O)c2c1	i	-7.47*	i	i	i	·	·	·	·	i	i	TRPC4 sel inh 2=i;TRPC4 spec=-25.6%*;HEK293 MPD ctr 2-1=i;HEK293 MPD ctr-1=-422.5%*
CN1CCN(c2ccc(NC(=O)c3ccc(Oc4ccccc4)cc3)cc2)CC1	i	-6.19*	i	i	i	i	i	i	58.5%*	47.5%*	i
C/C(=N\NC1=NCCN1)c1ccc(Cl)cc1	i	i	i	i	i	·	·	·	·	·	·
COc1ccc(Cl)cc1Nc1cc(C)nc2ccccc12	i	-5.4*	i	i	i	-75.5%*	i	-12.0%*	70.0%*	56.0%*	i
Oc1c(C(Nc2ccccn2)c2ccccn2)ccc2cccnc12 (stereo not given)	i	-6.17*	i	i	i	i	i	9.5%*	i	39.5%*	i
Cn1cc(/C=C(\C#N)C(=O)Nc2ccccc2O)c2ccccc21	i	i	i	i	i	·	·	·	·	·	·
CCOc1ccc(S(=O)(=O)NC2CC2)cc1	i	i	i	i	i	·	·	·	·	·	·
CNC(=S)N/N=C(\C)c1ccc(C)c(C)c1	i	i	i	i	i	·	·	·	·	·	·
COCC(C)NC(=O)c1ccc(CN2CCc3ccccc3C2)cc1 (stereo not given)	i	-6.93*	i	i	i	·	·	·	·	i	i	TRPC4 sel inh 2=i;TRPC4 spec=i;HEK293 MPD ctr 2-1=i;HEK293 MPD ctr-1=0.8%*
Clc1cccc(-c2nc(NCCN3CCOCC3)c3ccccc3n2)c1	i	i	i	i	i	·	·	·	·	·	·
CC(C)Oc1cccc(C(=O)NC(=S)Nc2ccc(N3CCN(C)CC3)cc2)c1	i	-6.3*	i	i	16*	i	i	i	61.5%*	42.5%*	i
CC(=O)c1ccc(OCCCC(=O)N2CCN(S(=O)(=O)c3ccc(C(C)C)cc3)CC2)cc1	i	-9.25*	i	i	i	·	·	·	·	i	·	TRPC4 sel inh 2=i;TRPC4 spec=-0.4%*;HEK293 MPD ctr 2-1=i;HEK293 MPD ctr-1=1.7%*
N=c1c(C(=O)NCCN2CCOCC2)cc2c(=O)n3ccccc3nc2n1CCCN1CCOCC1	i	-7.57*	i	i	i	·	·	·	·	77.0%*	i	TRPC4 sel inh 2=69.5%*;TRPC4 spec=3.7%*;HEK293 MPD ctr 2-1=-287.5%*;HEK293 MPD ctr-1=5.5%*
CCN(C1CCCCC1)S(=O)(=O)c1ccc(S(=O)(=O)N2CCN(CCC#N)CC2)cc1	i	-5.55*	i	i	i	i	i	10.5%*	i	37.5%*	i
CN=C1c2cc3c(Br)c(OC)ccc3n2CCN1C	i	-8.33*	i	i	i	·	·	·	·	i	i	TRPC4 sel inh 2=i;TRPC4 spec=-14.0%*;HEK293 MPD ctr 2-1=10.5%*;HEK293 MPD ctr-1=-279.5%*
OC(C#CCCN1CCCCC1)(c1ccccc1)c1ccccc1	i	-8.8*	i	i	i	·	·	·	·	72.2%*	·	TRPC4 sel inh 2=i;TRPC4 spec=6.0%*;HEK293 MPD ctr 2-1=14.5%*;HEK293 MPD ctr-1=6.0%*

Bioassay records as filed in PubChem.
